# Screens: PubChem, several laboratories
# Only some compounds are listed: those with a hit (about 1.4% of all), similar ones and a draw of the others.
# Rev-erbA mod: Rev-erb alpha (human) modulation; P20393; Rev-erbα–FITC-DNA binding, fluorescence polarization, 90 min; activity, % at 10 µM; 370,000 compounds, 0.79% hits; AID 1259318;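 active = activity above about 14%, limit read from the data; passing the limit was not always enough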
# PG9 Ab binder: small molecules binding HIV-1 gp120 antibody PG9; TR-FRET gp120-PG9 antibody binding; inhibition, % at 6.7 µM; 360,000 compounds, 0.43% hits; AID 624416; in the data active = inhibition above about 8.5%
# NR2E3 ag-1: NR2E3 (human) agonism | GST-NR2E3/biotin-RetCOR TR-FRET, 1536-well | inhibition of corepressor binding, % at 4.78 µM | 320,000 compounds, 0.12% hits | Q9Y5X4;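 active = percent inhibition above the cutoff of mean plus 3 SD of all tested compounds, set per screening campaign, cut at about 20% in these data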
# Target sequence (Q9Y5X4 whole entry, looked up): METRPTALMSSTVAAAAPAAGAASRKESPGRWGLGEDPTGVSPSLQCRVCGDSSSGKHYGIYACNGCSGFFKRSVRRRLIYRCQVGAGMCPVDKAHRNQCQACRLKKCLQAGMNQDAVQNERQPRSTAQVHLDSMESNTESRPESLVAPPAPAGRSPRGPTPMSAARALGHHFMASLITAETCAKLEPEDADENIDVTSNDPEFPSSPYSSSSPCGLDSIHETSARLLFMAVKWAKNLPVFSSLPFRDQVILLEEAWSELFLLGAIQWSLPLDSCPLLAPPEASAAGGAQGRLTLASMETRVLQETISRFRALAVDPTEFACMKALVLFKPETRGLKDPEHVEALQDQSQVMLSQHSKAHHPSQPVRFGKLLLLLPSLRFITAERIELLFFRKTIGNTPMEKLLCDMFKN
#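 Material: NR2E3–RetCOR corepressor complex | Quantity: 1.35 nM GST-tagged NR2E3 final | Schedule: 5 h at 4 °C | Replication: Singlicate compound wells | Reagent: RetCOR corepressor, biotinylated, 7 nM | Controls: Biotin wells as high control, 0.6% DMSO wells as low control | Signal: TR-FRET, Eu(K)-anti-GST donor, streptavidin-D2 acceptor, ex 340, em 617/671 nm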
# NR2E3 ag-2: human photoreceptor-specific nuclear receptor agonism | CHO-S Gal4-NCOR/VP16-NR2E3 two-hybrid, luciferase | inhibition of corepressor binding, % at 3.98 µM | 360,000 compounds, 0.35% hits | AID 602229;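 active = inhibition above the mean of all tested compounds plus 3 SD, cut at about 70% in these data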;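 also: higher means lower luciferase signal from less NR2E3 corepressor binding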
# Rev-erbA confirm: Rev-erb alpha (human) modulation, hit confirmation. AID 1259319. Rev-erb alpha FITC-DNA binding, fluorescence polarization, 90 min. 3,000 compounds, 61% hits. shares compounds with Rev-erbA mod. activation, % at 25 µM;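 active = activation at or above a set limit, or at least 3 SD above the negative control mean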
# RORg counter: counter-screen for Rev-erb alpha modulators: RORgamma DNA binding | shares compounds with Rev-erbA mod | 910 compounds, 8% hits | purified RORgamma protein-FITC-DNA binding, fluorescence polarization | IC50, µM;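 active = Compounds whose fitted half-maximal concentration for disrupting protein-DNA binding is below 10 micromolar; the record names Rev-erb in its text, so the target is in doubt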
# Hits are given with their value; - = inactive; . = no result shown.
SMILES,Rev-erbA mod,PG9 Ab binder,NR2E3 ag-1,NR2E3 ag-2,Rev-erbA confirm,others
CCc1nnc2sc(-c3ccc(NC(=O)CSc4ccc(Cl)cc4)cc3)nn12,32,-,-,-,21,
O=c1ccc(-c2ccccc2)nn1Cc1ccc(Cl)cc1,-,-,-,-,.,
Cc1cc(/C=C2\SC(=S)NC2=O)cc(C)c1O,-,-,-,-,.,
CC/C(=N\NC(=S)Nc1cccc(C)c1)c1ccccc1,-,-,-,-,.,
COc1ccc(S[C@]2(C(=O)N3CCOCC3)CC(=O)N(C(=O)Nc3ccc(C)c(Cl)c3)[C@@H]2c2ccc(OC)cc2)cc1,-,.,.,.,.,
Cn1c(N)c(C(=O)c2ccc(Cl)cc2)c(=O)n(C)c1=O,-,-,-,-,.,
COC(=O)c1ccccc1NC(=O)c1cn(-c2ccc(C)c(C)c2)c(=O)c2ccccc12,42.1,-,-,-,48.4,RORg counter=-
O=C(Sc1cccc2cccnc12)c1ccc(F)cc1,-,-,.,.,.,
Cc1nn(-c2ccc(Cl)cc2)c2sc(C(=O)c3c(N)n(C)c(=O)n(C)c3=O)cc12,31,-,-,-,38,RORg counter=-
CC1(C)Cc2c(sc3c2c(N)nc(=S)n3Cc2ccc(Br)cc2)CO1,135.4,-,-,-,94.9,RORg counter=-
COc1cc(/C=C/c2noc(-c3ccccc3O)n2)cc(OC)c1OC,51,-,-,-,25,
N#Cc1c2ncn(CC(=O)c3ccc(Br)cc3)c(=O)c2c2n1CCC2,17,-,-,-,-,
CCc1nc(SCC#N)c(C#N)cc1C,.,.,-,.,.,
COc1cc(-c2cc(-c3ccc(N)cc3)[nH]c(=O)c2C#N)cc(OC)c1OC,25,-,-,-,-,
C[C@H]1[C@@H](NC(=O)c2ccc(C(F)(F)F)cc2)CC[C@@]23CCCN2C(=O)CCC[C@@H]13,-,.,.,.,.,
CC(=O)Nc1ccc(Nc2c3c4c(cccc4n(C)c2=O)C(=O)c2ccccc2-3)cc1,33.4,-,-,-,31.3,RORg counter=-
Cc1cccc2cc(C#N)c(SCC#N)nc12,63.2,-,-,-,52.8,RORg counter=-
Cc1ccc(NC(=S)NC(=O)c2ccccc2)cc1NC(=S)NC(=O)c1ccccc1,21,-,.,-,-,
CCc1cc2cc(C)ccc2nc1SCC(=O)NC1CCCC1,32,-,-,-,35,RORg counter=-
Cc1ccccc1CNC(=O)CN1CCCc2ccccc21,-,.,.,.,.,
C/C(=N\N(Cc1ccccc1)c1ccccc1)c1ccncc1,43,-,-,-,40,RORg counter=-
C[C@H](O)Cc1cn(-c2cc3cc(C#Cc4ccsc4)ccc3oc2=O)nn1,18,-,-,-,-,
COc1ccc(OC)c(NC(=O)C2CCN(c3cc(-c4ccccc4)nc4ncnn34)CC2)c1,34.7,-,-,-,-,
COc1ccc2[nH]cc(C=O)c2c1,-,-,-,-,.,
C[C@@H](O)CC#Cc1ccc2oc(=O)c(-n3cc(-c4ccsc4)nn3)cc2c1,-,-,-,-,.,
SMILES,Rev-erbA mod,PG9 Ab binder,NR2E3 ag-1,NR2E3 ag-2,Rev-erbA confirm,others
CCC(CC)COC(=O)C1=C(C)NC(=O)NC1c1ccccc1Br (stereo unspecified),17,-,-,-,-,
CCOc1ccc(NS(=O)(=O)c2ccc3c(c2)N(C(C)=O)CC3)cc1,-,-,-,-,.,
CCCCNC(=O)NS(=O)(=O)c1ccc(NC(=O)CSc2ncnc3scc(-c4ccc(C)cc4)c23)cc1,-,.,.,.,.,
CCc1cc2cc3c(cc2nc1SCC(=O)Nc1nnc(C)s1)OCCO3,59.5,-,-,-,41.0,RORg counter=-
CCc1nnc(NC(=O)CSc2nc3cc4c(cc3cc2CC)OCCO4)s1,89.7,-,-,-,36.0,RORg counter=-
Cc1ccc(OCC(=O)N2CCN(c3nnc(-c4ccc(C)cc4)c4ccccc34)CC2)cc1,-,-,-,-,.,
Cc1ccc(NC(=O)Nc2ccc3c(c2)[C@]2(CC(=O)N(CC(C)C)C2c2ccccc2)C(=O)N3C)cc1Cl (stereo partly specified),-,.,.,.,.,
CCOC(=O)c1sc(NC(=O)CSc2nc(C)cc(C)c2C#N)c(C#N)c1C,23.6,-,-,-,-,
Clc1ccccc1OCc1nn2c(-c3ccncc3)nnc2s1,-,-,-,-,.,
CC(=O)NS(=O)(=O)c1ccc(Nc2ccc([N+](=O)[O-])c3nonc23)cc1,26,-,-,-,21,
Cc1nc(N)c(C#N)c(-c2cccnc2)c1-c1ccccc1,-,-,-,-,.,
CCc1ccc(S(=O)(=O)ON2C(=O)c3ccccc3C2=O)cc1,-,-,.,-,.,
CC(C)NC(=O)N[C@@H]1C[C@@H]2O[C@H](CO)CC[C@@H]2O[C@@H]1CCc1ccc(-c2ccccc2F)cc1,-,.,.,.,.,
Cc1ccc(C)c(NS(=O)(=O)c2ccc(-c3coc(C)n3)cc2)c1,-,-,-,-,.,
Cc1cc(NC(=O)CSc2nc3c(cc2C#N)CCC3)no1,23,-,-,-,-,
O=C(CN1C(=O)c2ccccc2C1=O)N1CCN(c2nnc(-c3ccccc3)c3ccccc23)CC1,29,-,-,-,-,
CN1C2CCC1/C(=C\c1ccc(F)cc1)C(=O)/C2=C/c1ccc(F)cc1,-,-,-,-,.,
O=[N+]([O-])c1cccc(S(=O)(=O)Nc2nc3ccccc3nc2Nc2cccc(S(=O)(=O)N3CCCCC3)c2)c1,-,-,.,-,.,
C=CCn1c(SCC(=O)c2ccc(-c3ccccc3)cc2)nnc1-c1ccc(OC)cc1,-,.,.,.,.,
Cc1ccc2nc(-c3ccc(NC(=O)CSc4nnc(-c5ccccc5)n4Cc4ccco4)cc3)sc2c1,-,.,.,.,.,
COc1ccc(-c2cc(-c3ccc(OC)cc3)c(C#N)c(SC)n2)cc1,108,-,-,-,52,RORg counter=-
Cc1cc(C)c2cc(C#N)c(N3CCCN(S(=O)(=O)c4ccccc4)CC3)nc2c1,.,.,-,.,.,
CCc1ccc(S(=O)(=O)/N=C2\C=C(Nc3cccc(C(=O)O)c3)C(=O)c3ccccc32)cc1,-,-,-,-,.,
Cc1ccc(C)c(NC(=O)CSc2nc(C)cc(C)c2C#N)c1,38.0,-,-,-,25.2,
CN(CCO)C1CN(Cc2cn(Cc3ccccc3C(F)(F)F)nn2)S(=O)(=O)C1 (stereo unspecified),-,.,.,.,.,
SMILES,Rev-erbA mod,PG9 Ab binder,NR2E3 ag-1,NR2E3 ag-2,Rev-erbA confirm,others
Cc1nc(NC(=O)c2ccc(-c3cc4ccccc4oc3=O)cc2)ccc1Br,36,-,-,-,-,
Cc1ccc([C@H]2C(C(=O)O)=C[C@@H](CC3CCCC3)N2S(=O)(=O)c2ccc(C)cc2)cc1,-,-,.,-,.,
CCOc1ccc(C(=O)/C=C/Nc2ccc(S(=O)(=O)Nc3cc(C)nc(C)n3)cc2)cc1,19.8,-,-,.,-,
O=c1[nH]cnc2c1sc1nc(C(F)F)cc(-c3ccccc3)c12,31.6,-,-,-,28.1,
CCCN(CCC)CCNS(=O)(=O)c1ccc2c(c1)CCN2C(=O)C1CCC1,-,-,-,-,.,
CCN(C[C@@H]1[C@@H](c2ccccc2)[C@H](CO)N1S(C)(=O)=O)C(=O)C1CCC1,-,.,.,.,.,
O=C1c2ccccc2NC(c2ccc(-c3cccc(F)c3)o2)N1O (stereo unspecified),-,-,-,-,.,
Cc1ccc(NC(=S)Nc2ccc(S(=O)(=O)N3CCOCC3)cc2)cc1S(=O)(=O)N1CCOCC1,17,-,-,-,-,
